The results in this text go back to ChEMBL document CHEMBL4145673, “Glucopyranosylbianthrones from the Algerian Asphodelus tenuifolius: Structural Insights and Biological Evaluation on Melanoma Cancer Cells” (J Nat Prod, 2018).

pIC50: −log10 of the molar value. Activity calls are given as the source filed them. The calls are words filed in the database; no cut-off is given here.

For test [1], the system named is A-375. Put plainly: Antiproliferative activity against human A375 cells measured after 48 hrs by MTT assay. The class given is functional, cell-based. The method in brief: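 A375 melanoma cells grown in DMEM with 10% FBS, 2 mM L-glutamine, penicillin/streptomycin at 37 °C, 5% CO2, subcultured every 2 days; seeded 1 × 10^4/well in triplicate, exposed 48 h to 5−50 μM (DMSO stock diluted into medium; vehicle control 0.1% v/v DMSO). MTT conversion read-out; IC50 from viability dose−response curves versus DMSO-treated control.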

For test [2], the system named is A-375. Put plainly: Induction of apoptosis in human A375 cells assessed as increase in hypodiploid nuclei at 20 to 40 uM measured after 48 hrs by propidium iodide staining based flow cytometry relative to control. The class given is functional. In short, it runs like this:
(§1)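 A375 cells exposed 48 h (text gives 20, 30, 40 μM; methods give 10, 20, 40 μM), harvested, washed in cold PBS, stained 30 min at 4 °C in hypotonic PI buffer (0.1% sodium citrate, 0.1% Triton X-100, 25 μg/mL PI, 10 μg/mL RNase A). Flow cytometry for G0/G1, S, G2/M distribution and hypodiploid nuclei; means ± SD, triplicate determinations; two-way ANOVA with Bonferroni.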

The test system of test [3] is A-375. The test can be described thus: Cell cycle arrest in human A375 cells assessed as decrease in accumulation at G1-phase at 20 to 40 uM measured after 48 hrs by propidium iodide staining based flow cytometry. The class given is functional. The method in brief: as §1
Test [4] relates to A-375. The test can be described thus: Cell cycle arrest in human A375 cells assessed as increase in accumulation at G2/M-phase at 20 to 40 uM measured after 48 hrs by propidium iodide staining based flow cytometry. The format is functional. The method in brief:
as §1

Test [5] deals with A-375. The test can be described thus: Cell cycle arrest in human A375 cells assessed as decrease in accumulation at S-phase at 20 to 40 uM measured after 48 hrs by propidium iodide staining based flow cytometry. The format is functional. The method in brief:
as §1

Test [6] deals with A-375. Put plainly: Cell cycle arrest in human A375 cells measured after 48 hrs by propidium iodide staining based flow cytometry. The format is functional. The method in brief: as §1
In test [7] the test system is A-375. Put plainly: Cell cycle arrest in human A375 cells assessed as increase in accumulation at S-phase at 20 to 40 uM measured after 48 hrs by propidium iodide staining based flow cytometry. The class given is functional. In short, it runs like this: as §1

For `Cc1cc(O)c2c(c1)[C@](O)(C1O[C@H](CO)[C@@H](O)[C@H](O)[C@H]1O)c1ccc(-c3c(C)cc(O)c4c3C(=O)c3cccc(O)c3C4=O)c(O)c1C2=O` (atropisomer P) [listing 1 of 2 here], the pIC50 in the test with A-375 [1] (a-375) was 4.63. For the same compound, the Activity with A-375 [2] worked out at 12.2%.
For the compound `Cc1cc(O)c2c(c1)[C@](O)(C1O[C@H](CO)[C@@H](O)[C@H](O)[C@H]1O)c1ccc(-c3c(C)cc(O)c4c3C(=O)c3cccc(O)c3C4=O)c(O)c1C2=O` (atropisomer P) [listing 2 of 2 here], the Activity result in the test on A-375 [1] and in the test on A-375 [6] was “Dose-dependent effect” in each case. The outcome in the test with A-375 [3], in the test on A-375 [4] and in the test with A-375 [5] was Active.
With `Cc1cc(O)c2c(c1)[C@](O)(C1O[C@H](CO)[C@@H](O)[C@H](O)[C@H]1O)c1ccc(-c3c(C)cc(O)c4c3C(=O)c3cccc(O)c3C4=O)c(O)c1C2=O` (single isomer, unassigned; atropisomer M) [listing 1 of 2 here], the pIC50 in the test with A-375 [1] (Homo sapiens, A-375, 48 h) is 4.69. Besides, the Activity with A-375 [2] worked out at 13.2%.
On to `Cc1cc(O)c2c(c1)[C@](O)(C1O[C@H](CO)[C@@H](O)[C@H](O)[C@H]1O)c1ccc(-c3c(C)cc(O)c4c3C(=O)c3cccc(O)c3C4=O)c(O)c1C2=O` (single isomer, unassigned; atropisomer M) [listing 2 of 2 here], for which the Activity entry in the test on A-375 [1] and in the test on A-375 [6] was “Dose-dependent effect” in each case. Besides, the result in the test with A-375 [7] and in the test on A-375 [3] was Active.
